Data: ChEMBL document CHEMBL4831489, “Design and synthesis of the first indole-based blockers of Panx-1 channel” (Eur J Med Chem, 2021)
The source made the active and inactive calls.

What was measured:
[1] = molecular target: Pannexin-1 (Mus musculus) (UniProt Q9JIP4); assay: Inhibition of mouse Panx-1 expressed in Xenopus laevis oocytes assessed as inhibition of membrane current cells held at -60 mV and voltage steps to +60 mV in presence of CBX at 50 uM measured by Whole cell voltage clamp assay relative to control; format: cell-based; settings: Oocyte
Sequence of Pannexin-1 (Mus musculus) (Q9JIP4 whole entry, the tested form may be a part): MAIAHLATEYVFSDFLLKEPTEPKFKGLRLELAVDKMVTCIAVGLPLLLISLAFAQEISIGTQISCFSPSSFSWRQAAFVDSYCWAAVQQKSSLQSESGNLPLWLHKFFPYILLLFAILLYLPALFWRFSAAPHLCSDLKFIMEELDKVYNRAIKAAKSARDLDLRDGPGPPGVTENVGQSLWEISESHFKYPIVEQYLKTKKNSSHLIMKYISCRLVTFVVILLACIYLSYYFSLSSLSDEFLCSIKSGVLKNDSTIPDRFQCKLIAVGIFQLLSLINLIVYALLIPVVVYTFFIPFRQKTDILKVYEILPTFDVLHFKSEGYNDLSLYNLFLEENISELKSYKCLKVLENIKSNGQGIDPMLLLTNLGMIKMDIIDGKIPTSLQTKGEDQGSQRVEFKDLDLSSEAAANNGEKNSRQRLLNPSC
Summary of the method: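 Xenopus oocytes expressing Panx-1 were studied by two-electrode voltage clamp (3 M KCl electrodes) under continuous perfusion with OR2 Ringer, pH 7.5. Cells were held at −60 mV, with 5 s steps to +60 mV at 0.1 Hz. Compounds were screened at 50 µM and inhibition expressed as % of membrane current, n = 1–3 oocytes.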

Mus musculus [2] = organism: Mus musculus; assay: Antiallodynic activity in oxaliplatin-induced neuropathy pain CD-1 mouse model assessed as reversal of enhancement of pain threshold at 0.3 to 1 nmol, IT measured after 80 mins by cold plate assay; format: functional, organism-based; settings: dose 0.3-1 nmol
Summary of the method: (§1)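 Male CD-1 mice (22–25 g) given oxaliplatin 2.4 mg kg⁻¹ i.p. in 5% glucose on days 1–2, 5–9 and 12–14. Test agents were dissolved in saline and injected intrathecally (5 µl, L4–L5) at 0.1–1 nmol from day 14. Cold plate held at 4 °C. Latency to first paw lift/lick was recorded every 15 min.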

[3] = molecular target: T1, P2X purinoceptor 7 (Homo sapiens) (UniProt Q99572); assay: Inhibition of human P2X7R expressed in Xenopus laevis oocytes assessed as inhibition of BzATP-induced cell membrane current at 10 uM measured by Whole cell voltage clamp assay relative to control; format: cell-based; settings: Oocyte
T1 sequence (whole entry): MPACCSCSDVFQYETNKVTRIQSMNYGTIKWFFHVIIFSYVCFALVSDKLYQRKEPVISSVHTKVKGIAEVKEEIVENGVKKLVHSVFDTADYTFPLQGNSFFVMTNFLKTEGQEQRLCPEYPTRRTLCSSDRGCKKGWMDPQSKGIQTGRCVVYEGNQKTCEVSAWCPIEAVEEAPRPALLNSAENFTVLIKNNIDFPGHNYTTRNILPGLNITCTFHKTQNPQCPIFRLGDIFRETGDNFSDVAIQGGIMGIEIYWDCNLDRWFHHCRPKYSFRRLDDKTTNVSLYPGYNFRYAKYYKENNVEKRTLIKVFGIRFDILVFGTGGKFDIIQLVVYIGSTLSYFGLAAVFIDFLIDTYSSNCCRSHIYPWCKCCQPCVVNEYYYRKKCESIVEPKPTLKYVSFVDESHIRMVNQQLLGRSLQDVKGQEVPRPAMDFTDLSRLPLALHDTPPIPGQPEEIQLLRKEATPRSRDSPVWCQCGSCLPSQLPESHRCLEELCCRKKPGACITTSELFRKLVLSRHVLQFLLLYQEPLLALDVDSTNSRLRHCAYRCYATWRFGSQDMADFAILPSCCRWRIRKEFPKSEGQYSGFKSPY

Mus musculus [4] = organism: Mus musculus; assay: Antiallodynic activity in oxaliplatin-induced neuropathy pain CD-1 mouse model assessed as reversal of enhancement of pain threshold at 1 nmol, IT measured after 60 to 105 mins by cold plate assay; format: functional, organism-based; settings: time 60-105 min; summary of the method: as §1
Pannexin-1 = Pannexin-1 (Mus musculus, UniProt Q9JIP4); assay: Inhibition of mouse Panx-1 expressed in Xenopus laevis oocytes assessed as inhibition of membrane current cells held at -60 mV and voltage steps to +60 mV in presence of CBX measured by Whole cell voltage clamp assay relative to control; format: cell-based, Oocyte
Sequence of Pannexin-1 (Q9JIP4 whole entry, the tested form may be a part): as the sequence (Q9JIP4 whole entry, the tested form may be a part) above
Summary of the method: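 Two-electrode voltage clamp of Panx-1-expressing Xenopus oocytes perfused with OR2, pH 7.5. Holding potential −60 mV, with repetitive 5 s steps to +60 mV at 0.1 Hz. Compound was applied at increasing concentrations to build dose–response curves and derive IC50.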

[5] = molecular target: Gap junction beta-1 protein (Homo sapiens) (UniProt P08034); assay: Inhibition of wild type Cx32(E143) (unknown origin) expressed in Xenopus laevis oocytes assessed as at holding potential of -10 mV and stepped in 5 mV test pulses of 5 sec duration at 10 uM measured by Voltage clamp assay relative to control; format: cell-based; settings: Oocyte
Sequence of Gap junction beta-1 protein (Homo sapiens) (P08034 whole entry): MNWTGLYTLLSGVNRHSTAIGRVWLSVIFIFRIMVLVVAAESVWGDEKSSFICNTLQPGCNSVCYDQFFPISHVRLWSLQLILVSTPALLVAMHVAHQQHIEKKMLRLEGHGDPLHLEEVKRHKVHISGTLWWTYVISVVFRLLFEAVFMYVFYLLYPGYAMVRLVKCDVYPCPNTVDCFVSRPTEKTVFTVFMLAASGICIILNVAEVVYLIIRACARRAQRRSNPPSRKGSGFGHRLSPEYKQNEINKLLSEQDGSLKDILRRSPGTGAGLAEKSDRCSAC

Mus musculus [6] = organism: Mus musculus; assay: Antiallodynic activity in oxaliplatin-induced neuropathy pain CD-1 mouse model assessed as reversal of enhancement of pain threshold at 0.3 nmol, IT measured after 45 mins by cold plate assay; format: functional, organism-based; summary of the method: as §1
Mus musculus [7] = organism: Mus musculus; assay: Antiallodynic activity in oxaliplatin-induced neuropathy pain CD-1 mouse model assessed as reversal of enhancement of pain threshold at 1 nmol, IT measured after 45 to 90 mins by cold plate assay; format: functional, organism-based; settings: time 45-90 min
Summary of the method: (§2)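 Male CD-1 mice (22–25 g) were given oxaliplatin 2.4 mg kg−1 i.p. in 5% glucose on days 1–2, 5–9 and 12–14, with vehicle controls. Behavioural tests were done on day 15. Compounds in saline were injected intrathecally at L4–L5 at 0.1–1 nmol. Mice were placed on a 4 °C cold plate, and latency to the first hind-paw lifting or licking was recorded every 15 min.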

Mus musculus [8] = assay: Antiallodynic activity in oxaliplatin-induced neuropathy pain IT dosed CD-1 mouse model assessed as reversal of enhancement of pain threshold by measuring minimum effective dose measured 60 to 75 mins by cold plate assay; format: functional, organism-based; settings: dose 0.3 nmol, time 60-75 min; summary of the method: as §2

| Compound | inhibition [1] [%] | IC50 (Pannexin-1) [µM] | further results |
| --- | --- | --- | --- |
| O=C(O)c1cc2cc([N+](=O)[O-])ccc2n1CCCCCc1ccccc1 | 58 |  |  |
| O=C(O)c1cc2cc(N(Cc3ccccc3)Cc3ccccc3)ccc2n1Cc1ccccc1 | 0 |  | Activity (Mus musculus [2]): inactive |
| O=C(O)c1ccc(CNS(=O)(=O)c2ccc3c(c2)cc(C(=O)O)n3Cc2ccc(C(=O)O)cc2)cc1 | 100 | 0.8 | inhibition [3]: 0%; Activity (Mus musculus [4]): Active; inhibition [5]: 0%; Activity (Mus musculus [6]): Active |
| O=C(O)c1cc2cc(S(=O)(=O)N(CCc3ccccc3)Cc3ccccc3)ccc2n1CCc1ccccc1 | 37.3 |  |  |
| NS(=O)(=O)c1ccc2c(c1)cc(C(=O)O)n2Cc1ccccc1 | 29.3 |  | inhibition [3]: 15%; inhibition [5]: 15% |
| O=C(O)c1cc2cc(S(=O)(=O)N(Cc3ccccc3)Cc3ccccc3)ccc2n1CCc1ccccc1 | 41.3 |  |  |
| O=C(O)c1cc2cc([N+](=O)[O-])ccc2n1CCCc1ccccc1 | 65.5 | 23.1 |  |
| O=C(O)c1cc([N+](=O)[O-])ccc1NCCCc1ccccc1 [5-NITRO-2-PHENYLPROPYLAMINOBENZOIC ACID [NPPB]] |  | 50 |  |
| NS(=O)(=O)c1ccc2c(c1)cc(C(=O)O)n2Cc1ccc(C(=O)O)cc1 | 61.7 |  |  |
| O=C(O)c1cn(CCCCc2ccccc2)c2ccc([N+](=O)[O-])cc12 | 65.7 |  |  |
| O=C(O)c1cn(Cc2ccccc2)c2ccc([N+](=O)[O-])cc12 | 65 | 27.5 |  |
| O=C(O)c1ccc(CCn2cc(C(=O)O)c3cc([N+](=O)[O-])ccc32)cc1 | 73 |  |  |
| O=C(O)c1cn(CCCCCc2ccccc2)c2ccc([N+](=O)[O-])cc12 | 32.3 |  |  |
| O=C(O)c1cn(CCCc2ccccc2)c2ccc([N+](=O)[O-])cc12 | 71 | 12.4 | Activity (Mus musculus [7]): Active; Activity (Mus musculus [8]): Active; inhibition [3]: 0%; inhibition [5]: 0% |
| O=C(O)c1ccc(Cn2c(C(=O)O)cc3cc([N+](=O)[O-])ccc32)cc1 | 61 | 4.9 |  |
| O=C(O)c1cn(CCc2ccccc2)c2ccc([N+](=O)[O-])cc12 | 52.7 |  |  |
| CCCN(CCC)S(=O)(=O)c1ccc(C(=O)O)cc1 [PROBENECID] |  | 150 |  |
| O=C(O)c1cc2cc(S(=O)(=O)NCCc3ccccc3)ccc2n1CCc1ccccc1 | 57.7 |  |  |
| O=C(O)c1cc2cc(S(=O)(=O)N(Cc3ccccc3)Cc3ccccc3)ccc2n1Cc1ccccc1 | 41 |  | inhibition [3]: 0%; inhibition [5]: 20% |
| O=C(O)c1cc2cc([N+](=O)[O-])ccc2n1CCc1ccccc1 | 56.3 |  |  |
| O=C(O)c1cn(Cc2ccccc2)c2ccc(N(Cc3ccccc3)Cc3ccccc3)cc12 | 19.5 |  |  |
| O=C(O)c1ccc(Cn2cc(C(=O)O)c3cc([N+](=O)[O-])ccc32)cc1 | 54 |  |  |
| O=C(O)c1ccc(Cn2c(C(=O)O)cc3cc(S(=O)(=O)N(Cc4ccccc4)Cc4ccccc4)ccc32)cc1 | 100 | 0.25 | inhibition [3]: 61.8%; inhibition [5]: 0% |
| CCN(Cc1cccc(S(=O)(=O)O)c1)c1ccc(C(=C2C=CC(=[N+](CC)Cc3cccc(S(=O)(=O)O)c3)C=C2)c2ccccc2S(=O)(=O)[O-])cc1 |  | 0.27 |  |
| O=C(O)c1ccc(CN(Cc2ccc(C(=O)O)cc2)S(=O)(=O)c2ccc3c(c2)cc(C(=O)O)n3Cc2ccc(C(=O)O)cc2)cc1 | 79 |  |  |
| O=C(O)c1cc2cc(S(=O)(=O)NCc3ccccc3)ccc2n1Cc1ccccc1 | 42 |  |  |
| O=C(O)c1ccc(CCn2c(C(=O)O)cc3cc([N+](=O)[O-])ccc32)cc1 | 31.7 |  |  |
| O=C(O)c1cc2cc([N+](=O)[O-])ccc2n1Cc1ccccc1 | 51.3 |  |  |
